Experimental findings from PMC4831591 (International Journal of Nanomedicine, 2016) are described below.

Molecules are shown by their SMILES. Converted amounts (≈) assume the structure as drawn.

A short description of series [1]: In vitro drug-release assay by dialysis. The format is physicochemical. To be noted: 37°C, PBS pH 7.4, 48 hours, n=3. The essentials:
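Dialysis in 2,000 Da MWCO bag against PBS pH 7.4, stirred 48 h at 37±0.5°C. Medium sampled at time points and replaced. Total drug found by methanol disruption of liposomes. Quantified by HPLC: C18 column, methanol/0.025 M KH2PO4 (11:89, pH 3 with H3PO4), 1.0 mL/min, UV 210 nm; n=3.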

Series [2] is described as follows: Biodistribution study in H22 tumor-bearing mice. The series is classed as in vivo. As to conditions: n=6; for AUC0–8 / Cmax / t½: 2 mg/kg intravenous. The essentials: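 Subcutaneous H22 model: ascites cells from donor mice diluted in saline to 1×10^7/mL and injected into right hind limb (~0.1 mL/10 g). At ~300 mm3 tumor, mice randomized; single tail-vein 2 mg/kg; killed at 1, 2, 4, 8 h (n=6). Tumor and organs rinsed, weighed, homogenized 1:4 w/v in saline. HCl/IS/acetone extraction; FDA-validated LC-MS/MS. Noncompartmental AUC0–8, Cmax; Te = AUC target/(target+untargeted)×100.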

In the next series the test system is H22 tumor-bearing mice. Briefly: In vivo antineoplastic activity in H22 tumor-bearing mice. To be noted: 2 mg/kg per day, days 1–9, measured on day 10, n=10. The essentials:
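H22 cells in saline (1×10^7/mL) injected subcutaneously in right hind limb on day 0. Mice randomized to PBS control or treatment, 2 mg/kg tail vein daily on days 1–9 (n=10). Tumor volume by caliper and body weight daily. Killed day 10 and tumors excised and weighed. IRw = (1 − Wdrug/Wcontrol)×100.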

A further series concerns H22 cells. Briefly: In vitro cytotoxicity, MTT assay. The series is classed as cell-based, murine. To be noted: n=3. A digest of the protocol:
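Log-phase H22 cells seeded at 10^4/well, grown 24 h, medium renewed. Treated at 0.8, 4, 20, 100, 500 μg/mL for 24 or 48 h; blank liposomes at matched concentrations. MTT (5 mg/mL stock in PBS) added for 4 h, formazan dissolved in DMSO, A490 read. Inhibition rate = (1 − A490 treated/A490 untreated)×100.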
(In general: Tetrazolium assays rely on reduction of a dye to a coloured formazan, in cell work by metabolically active cells.)

The term Cmax denotes the peak of the concentration-time curve. What is called t½ is the time in which the quantity being followed falls by half. Consider `O=C(O)[C@@H]1[C@H](C(=O)O)[C@H]2CC[C@@H]1O2` [DM-NCTD, diacid metabolite of norcantharidin], for which, in series [1], the “In vitro release of DM-NCTD” value was “quickly and completely released”. In series [2] (2 mg/kg tail vein), the “Time at which the highest concentrations were achieved in tissues and tumors” value was 2 h. The “AUC0–8” value is 116.98±10.63 ng⋅h/mL in series [2] (heart); 1,283.72±66.1 ng⋅h/mL in series [2] (kidney); 1,481.15±51.3 ng⋅h/mL in series [2] (liver); 266.17±13.55 ng⋅h/mL in series [2] (lung); 740.09±25.16 ng⋅h/mL in series [2] (spleen); 223.18±17.56 ng⋅h/mL in series [2] (tumor). For the same compound, the Cmax amounted to 24.08 ± 2.39 ng/mL in series [2] (heart); 427.14 ± 20.81 ng/mL in series [2] (kidney); 330.15 ± 13.96 ng/mL in series [2] (liver); 73.43 ± 6.17 ng/mL in series [2] (lung); 340.11 ± 17.74 ng/mL in series [2] (spleen); 54.57 ± 9.21 ng/mL in series [2] (tumor). Moreover, the t½ in series [2] (heart) turned out to be 110 ± 15 min; in series [2] (kidney), 56.4 ± 16.8 min; in series [2] (liver) it was 56.4 ± 13.2 min; in series [2] (lung), 90.6 ± 19.2 min; in series [2] (spleen), 53.4 ± 1.2 min; in series [2] (tumor), 61.2 ± 8.4 min. This compound also showed a Tumor weight in the series with H22 tumor-bearing mice of 1.02 ± 0.3 g. For the same compound, the “IRw (inhibition rate on tumor weight)” value with H22 tumor-bearing mice (vs PBS control) amounted to 30.14%. For the same compound, the entries for the “IC50 on H22 cell lines” value in the series on H22 cells (24 hours) and in the series on H22 cells (48 hours) were 39.6 ± 1.20 µg/mL (≈ 213 µM) and 30.0 ± 1.73 µg/mL (≈ 161 µM), respectively.
